# WT yeast gro inh: growth inhibition of WT yeast, mitochondrial fusion screen. actives 2.1% (n = 190,000). inhibition, % at 10 µM. mitochondrial fusion phenotypic screen, WT strain; in the data active = inhibition above about 58%; tested in S. cerevisiae
# T cruzi inh: T. cruzi replication inhibition; inhibition, % (no concentration beside the values); actives 1.4% (n = 300,000); T. cruzi beta-gal in NIH3T3, luminescence, 90 h;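 active = mean inhibition across valid replicates above about 55%, limit read from the data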;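 also: signal also drops with host cell toxicity which is not excluded here; 0% = plate median of DMSO wells and 100% = zero luminescence signal; higher percent means less beta-gal luminescence so fewer parasites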
#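 Incubation – ≥90 h infection period, 3 h prior cell attachment · System – NIH/3T3 fibroblasts plus reporter T. cruzi · Doses – compound pinned at 50 nL/well, DMSO · Read-out basis – percent inhibition of parasite-derived β-gal signal · Signal – luminescent β-galactosidase signal after 60 min lysis · Also added – 5000 T. cruzi trypomastigotes/well · Medium – Low-serum DMEM with 2% FBS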
# CSC inhib: blocks cancer stem cells; cancer stem cell-like cells viability, luminescence; inhibition, % at 7.5 µM; actives 1.1% (n = 300,000); AID 2717; in the data active = inhibition above about 75%; tested in HMLE shEcad cells
# Beta apoptosis: beta cell apoptosis inhibition; AID 435005; protection from apoptosis, % (concentration not given with the values); actives 0.8% (n = 300,000); INS-1E cytokine-induced death, ATP luminescence, 48 h; percent of positive-control rescue, neutral wells zero;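 active = Every replicate reaches about 75%, or at least half do and their mean reaches it too, limit read from the data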;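 also: 0% = cytokine-treated negative control wells and 100% = positive control rescue; higher means more ATP so stronger rescue from cytokine killing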
# Mot1-301 SUMO: blocks SUMOylation pathway, rescuing yeast Mot1-301 growth. S. cerevisiae Mot1-301 growth rescue, ATP luminescence, 38.5C; percent above DMSO median, 100 means doubled. growth rescue, % at 18.8 µM. actives 1% (n = 320,000);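 active = every valid replicate shows activation above 250% relative to neutral control wells; inactive = the rest, any valid replicate at or below 250%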;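 also: OY570 slx delta 5 strain wells were the positive control but not used for scaling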
# Efflux pump inh: inhibitors of Candida antifungal efflux pumps expressed in yeast; AID 485275; inhibition, % at 10 µM; actives 0.44% (n = 330,000); S. cerevisiae Candida pump triplex, Nile Red efflux;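 active = plate passing quality check with inhibition over a set limit, or well fluorescence over plate mean plus 4 SD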;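 also: Nile Red retained in pooled yeast measured as flow cytometry median fluorescence; 0% = buffer negative control and 100% = Enniatin B positive control; higher means more Nile Red kept so more efflux inhibition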
# * marks the source's active call; other numbers are inactive results; · = no result shown; + = active, no number. Rows were chosen to be rich in hits. Some 4.8% of all compounds tested hit in one or more screens of this group.
SMILES,WT yeast gro inh,T cruzi inh,CSC inhib,Beta apoptosis,Mot1-301 SUMO,Efflux pump inh
CC(Nc1nc(-c2cccnc2)nc2ccccc12)c1ccc(F)cc1 (stereo unspecified),·,56*,-3,8,11,0
CC(C)(C)C(=O)/C(=C/c1ccc(Cl)cc1)n1cncn1,·,18,30,-52,431,0
Cc1nnc(NC(=O)CSc2nc3ccccc3o2)s1,8,-13,-10,2,-1,0
COc1ccc(O)c(/C=N/NC(=S)Nc2cccnc2)c1,8,-6,50,76*,-14,0
Cc1cc(=O)oc2c3c(cc(OCC(=O)NCc4ccncc4)c12)OC(C)(C)CC3,·,13,61,16,-1,0
O=C(O)CN1C(=O)c2ccc(Oc3ccc4c(c3)C(=O)N(CC(=O)O)C4=O)cc2C1=O,·,-15,1,-2,0,0
CCCCOc1ccc(CC2CCC(=O)NC2=O)cc1 (stereo unspecified),-7,3,-2,2,+,0
N#Cc1c2ccc(OCC(N)=O)cc2n2ccccc12,4,2,-4,-1,371*,0
O=C(NCCOc1ccc(Cl)cc1)c1ccc2ccccc2n1,62*,-3,11,1,-17,0
CCCCNC(=S)N1CCn2cccc2C1c1ccccc1 (stereo unspecified),33,-8,-4,-6,16,0
O=[N+]([O-])c1ccc(/C=N/n2cnc3ccccc32)s1,53,73*,100*,112*,378*,0
Cc1cc(NC(=O)CSc2nnc(-c3c[nH]c4ccccc34)n2-c2ccc(F)cc2)no1,1,·,-11,6,-15,0
CCN1CCN(c2ccc(NC(=O)CCc3c(C)nc4c(-c5ccc(F)cc5)c(C)nn4c3C)cc2)CC1,22,64*,81*,12,-25,0
C#CC(C)OC(=O)Nc1cnccc1C(F)(F)F (stereo unspecified),·,-24,3,-14,-1,0
CCOC(=O)C1=C(CC)Nc2ccccc2N/C1=N\S(=O)(=O)c1cc(Br)ccc1Br,32,-19,·,·,·,·
Cc1cc(N2CCN(C(=O)c3ccco3)CC2)n2ncc(-c3ccccc3)c2n1,93*,15,-12,-4,-15,0
Cc1occc1-c1nnc(-c2cc([N+](=O)[O-])cc([N+](=O)[O-])c2)o1,23,66*,-5,-4,-24,0
CC(C(Sc1ccccc1N)c1ccccc1)[N+](=O)[O-] (stereo unspecified),·,-26,94*,-2,747*,0
O=C(CN1CCC(NC(=O)Nc2ccccc2)CC1)Nc1ccc([N+](=O)[O-])cc1,·,1,2,5,-19,0
Clc1ccc(-c2nc3cnccn3c2NC2CCCC2)cc1,68*,16,18,7,0,0
COC(=O)c1ccccc1NC1=C/C(=N\S(=O)(=O)c2ccc(C(=O)O)cc2)c2ccccc2C1=O,·,33,·,110*,-17,0
CN(CC(=O)Nc1ccc(Cl)c(C(F)(F)F)c1)C(=O)COC(=O)C1CC2CCCC(C1)C2=O (stereo unspecified),·,·,·,-2,11,0
CC1=CC(C)(C)N(C(=O)CSc2nnc(C)s2)c2ccc(C)cc21,-4,-9,-8,-12,184,0
CCc1ccccc1NC(=O)c1ccc(OCc2c(C)noc2C)cc1,·,·,11,-1,3,0
CC(=O)N1c2ccc(S(=O)(=O)NCCC(=O)NCCc3ccc(C)cc3)cc2CC1C (stereo unspecified),·,-4,-11,·,251,0
SMILES,WT yeast gro inh,T cruzi inh,CSC inhib,Beta apoptosis,Mot1-301 SUMO,Efflux pump inh
Cc1ccc(-c2csc(N(CC3CCCO3)C(=O)c3ccco3)n2)cc1 (stereo unspecified),69*,28,61,7,872,0
N#CCCn1cc(/C=N/O)c(-c2ccc(-c3ccccc3)cc2)n1,4,2,40,12,-5,0
CC(C)C(NC(=O)OC(C)(C)C)C(=O)N1CCCC1C(=O)NC(Cc1ccccc1)C(N)=O (stereo unspecified),-21,0,-5,-4,-6,0
CCCCC1CCC(C(=O)N(CC(C)C)c2c(N)n(Cc3ccccc3)c(=O)[nH]c2=O)CC1 (stereo unspecified),·,8,91*,85*,476,0
Cc1ccc(-c2c(C(=O)NCc3ccc(F)cc3)oc(=O)c3ccccc23)cc1,62*,5,5,-9,90,0
COc1ccc2[nH]c(C)c(CCN(Cc3cccs3)C(=S)Nc3ccc(F)cc3)c2c1,8,55*,3,19,-7,0
COCCn1c(-c2ccc(Br)cc2)nc2oc3cc(OC)ccc3c(=O)c2c1=O,·,-2,-15,-1,0,0
Cc1ccc(Nc2c(-c3ccccn3)nc3cc(C)ccn23)cc1,69,76*,98*,103*,·,0
Cc1ccc2nc3c(cc(S(=O)(=O)c4ccccc4)c(=N)n3Cc3ccco3)c(=O)n2c1,17,63*,12,-6,-5,0
O=C(Cn1cnc2cc([N+](=O)[O-])ccc2c1=O)Nc1ccc(Br)cc1,·,68*,-3,2,-5,0
O=C(OC[C@H]1O[C@@H](OC(=O)c2cc(O)c(O)c(OC(=O)c3cc(O)c(O)c(O)c3)c2)[C@H](OC(=O)c2cc(O)c(O)c(OC(=O)c3cc(O)c(O)c(O)c3)c2)[C@@H](OC(=O)c2cc(O)c(O)c(OC(=O)c3cc(O)c(O)c(O)c3)c2)[C@@H]1OC(=O)c1cc(O)c(O)c(OC(=O)c2cc(O)c(O)c(O)c2)c1)c1cc(O)c(O)c(OC(=O)c2cc(O)c(O)c(O)c2)c1,·,·,90*,12,-29,0
CC1CCN(CCOc2ccc(Cl)c(Cl)c2)CC1,1,-3,43,3,50,1
COc1cc(OC)cc(C(=O)NCC(=O)OCC(=O)/C=C2/N(C)c3ccccc3C2(C)C)c1,9,14,·,28,77,0
Cc1ccccc1OCC(=O)N=Nc1c(O)n(C)c2ccccc12,·,5,30,14,9,0
CN1CCN(C(=O)c2ccc(CS(=O)(=O)c3c(Cl)cccc3Cl)o2)CC1,4,-4,-9,·,-14,0
Cc1sc(NC(=O)c2ccco2)c(C(c2ccccc2)N2CCC(C)CC2)c1C (stereo unspecified),49,72*,12,0,39,0
COc1cc(OC)cc(N2C(=O)CC(N3CCC(C(=O)N4CCCCC4)CC3)C2=O)c1 (stereo unspecified),·,-8,3,6,298*,0
Cn1nc(-c2ccc(Cl)cc2)c2cc(C(=O)NCCCN3CCCC3)sc21,17,43,82*,17,8,0
CN(C)S(=O)(=O)c1cccc(C(=O)Nc2cc3c(cc2C(=O)O)OCCCO3)c1,·,-3,-12,-6,438,0
Cc1sc(NC(=S)NC(=O)c2ccco2)c(C#N)c1C,12,10,4,0,428,0
C/C(=N\NC1=NCCN1)c1ccc(N)c([N+](=O)[O-])c1,·,28,-2,-1,3,0
COc1cccc(/C=C/C(=O)OCC(=O)NCc2ccco2)c1,-17,-12,22,0,·,1
Cc1cccc(C)c1OCc1cc(C(=O)N2CC3C[C@@H]4CC2C[C@H](C3)C4)no1,·,37,107*,3,9,-3
CC/C=C\[C@H](O)[C@H](O)C1=C(C)C(=O)[C@]2(O1)C(=O)N[C@@](OC)(C(=O)c1ccccc1)C2O (stereo partly specified),6,8,5,-15,20,0
CCNC(=O)Cn1cc(C(F)(F)F)cc(Cl)c1=O,·,-2,-19,-4,8,0
Cc1cccc(/C(N)=N/OC(=O)N2CCOCC2)c1,-5,60*,9,6,-11,0
COc1cc(S(=O)(=O)N2CCN(c3ccccc3)CC2)ccc1Cl,-1,-13,3,-5,-7,0
